Laboratory results taken from ChEMBL document CHEMBL1123539, “[p-[(Thienylcarbonyl)amino]phenoxy]propanolamines derivatives as diuretic and beta-adrenergic receptor blocking agents” (1986).

Tests used:
Rattus norvegicus [1] = test: Compound was tested for oral salidiuretic activity (control/drug treatment value) in rats expressed as urinary output. at a dose of 128 mg/kg; 7.67/6.97; assay type: functional, Urine
[2] = molecular target: Beta-2 adrenergic receptor (Canis lupus familiaris) (UniProt P54833)
[3] = molecular target: Beta-1 adrenergic receptor (Homo sapiens) (UniProt P08588); conditions: Canis lupus familiaris
Rattus norvegicus [4] = test: Compound was tested for oral salidiuretic activity (control/drug treatment value) in rats expressed in Na+, mequiv/6 hr at a dose of 128 mg/kg; 0.310/0.148; assay type: functional, Urine
Rattus norvegicus [5] = test: Compound was tested for oral salidiuretic activity (control/drug treatment value) in rats expressed in Na+, mequiv/6 hr at a dose of 128 mg/kg; 0.202/0.961; assay type: functional, Urine
Rattus norvegicus [6] = test: Compound was tested for oral salidiuretic activity (control/drug treatment value) in rats expressed as urinary output. at a dose of 128 mg/kg; 7.17/11.25; assay type: functional, Urine
Rattus norvegicus [7] = test: Compound was tested for oral salidiuretic activity (control/drug treatment value) in rats expressed in Na+, mequiv/6 hr at a dose of 128 mg/kg; 0.144/0.470; assay type: functional, Urine
Rattus norvegicus [8] = test: Compound was tested for oral salidiuretic activity (control/drug treatment value) in rats expressed as urinary output. at a dose of 128 mg/kg; 6.50/8.47; assay type: functional, Urine
[9] = molecular target: Beta-1 adrenergic receptor (Homo sapiens) (UniProt P08588); test: Compound was tested for beta-1 adrenergic receptor blocking activity in dogs; conditions: Canis lupus familiaris; target entry is the homologue from another species
Rattus norvegicus [10] = test: Compound was tested for oral salidiuretic activity (control/drug treatment value) in rats expressed as urinary output. at a dose of 32 mg/kg at 0-2h; 7.42/9.64; assay type: functional, Urine
Rattus norvegicus [11] = test: Compound was tested for oral salidiuretic activity (control/drug treatment value) in rats expressed as urinary output. at a dose of 64 mg/kg; 6.42/11.25; assay type: functional, Urine
Rattus norvegicus [12] = test: Compound was tested for oral salidiuretic activity (control/drug treatment value) in rats expressed as urinary output. at a dose of 128 mg/kg; 6.42/15.08; assay type: functional, Urine
Rattus norvegicus [13] = test: Compound was tested for oral salidiuretic activity (control/drug treatment value) in rats expressed as urinary output. at a dose of 16 mg/kg; 6.42/9; assay type: functional, Urine
Rattus norvegicus [14] = test: Compound was tested for oral salidiuretic activity (control/drug treatment value) in rats expressed in Na+, mequiv/6 hr at a dose of 128 mg/kg;. 207/1.364; assay type: functional, Urine
Rattus norvegicus [15] = test: Compound was tested for oral salidiuretic activity (control/drug treatment value) in rats expressed as urinary output. at a dose of 32 mg/kg at 0-4 h; 9.02/11.67; assay type: functional, Urine
[16] = molecular target: Beta-1 adrenergic receptor (Homo sapiens) (UniProt P08588); test: Compound was tested for beta-1 adrenergic receptor blocking activity in conscious rats after 1 hr; conditions: Rattus norvegicus; target entry is the homologue from another species
Rattus norvegicus [17] = test: Compound was tested for oral salidiuretic activity (control/drug treatment value) in rats expressed as urinary output. at a dose of 32 mg/kg; 6.42/9.83; assay type: functional, Urine
Rattus norvegicus [18] = test: Compound was tested for oral salidiuretic activity (control/drug treatment value) in rats expressed as urinary output. at a dose of 32 mg/kg at 0-6 h; 9.99/13.01; assay type: functional, Urine
Rattus norvegicus [19] = test: Compound was tested for oral salidiuretic activity (control/drug treatment value) in rats expressed in Na+, mequiv/6 hr at a dose of 32 mg/kg; 0.207/0.626; assay type: functional, Urine
Rattus norvegicus [20] = test: Compound was tested for oral salidiuretic activity (control/drug treatment value) in rats expressed in Na+, mequiv/6 hr at a dose of 32 mg/kg; 0.259/0.680; assay type: functional, Urine
Rattus norvegicus [21] = test: Compound was tested for oral salidiuretic activity (control/drug treatment value) in rats expressed in Na+, mequiv/6 hr at a dose of 64 mg/kg; 0.207/0.766; assay type: functional, Urine
[22] = molecular target: Beta-2 adrenergic receptor (Canis lupus familiaris) (UniProt P54833); test: The compound was tested for beta-2 adrenergic receptor blocking activity in dogs
In short: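 In two dogs, drugs were injected via a cannulated saphenous vein, with increasing doses given every 30 min and each animal used once per substance. Isoproterenol-induced changes in diastolic arterial pressure after each dose were compared with isoproterenol control responses to calculate percent blockade. ID50 (50% inhibition) was estimated from the dose-response curve.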

[23] = molecular target: Beta-2 adrenergic receptor (Rattus norvegicus) (UniProt P10608); test: The compound was tested for beta-2 adrenergic receptor blocking activity in conscious rats after 1 hr
[24] = molecular target: Beta-1 adrenergic receptor (Homo sapiens) (UniProt P08588); test: Compound was tested for beta-1 adrenergic receptor blocking activity in conscious rats after 5 hr; conditions: Rattus norvegicus; target entry is the homologue from another species
Rattus norvegicus [25] = test: Compound was tested for oral salidiuretic activity (control/drug treatment value) in rats expressed in Na+, mequiv/6 hr at a dose of 16 mg/kg; 0.207/0.554; assay type: functional, Urine
Rattus norvegicus [26] = test: Compound was tested for oral salidiuretic activity (control/drug treatment value) in rats expressed in Na+, mequiv/6 hr at a dose of 128 mg/kg; 0.198/0.885; assay type: functional, Urine
Rattus norvegicus [27] = test: Compound was tested for oral salidiuretic activity (control/drug treatment value) in rats expressed as urinary output. at a dose of 128 mg/kg; 8.17/12.83; assay type: functional, Urine
Rattus norvegicus [28] = test: Compound was tested for oral salidiuretic activity (control/drug treatment value) in rats expressed as urinary output. at a dose of 64 mg/kg; 10.33/9.33; assay type: functional, Urine
Rattus norvegicus [29] = test: Compound was tested for oral salidiuretic activity (control/drug treatment value) in rats expressed in Na+, mequiv/6 hr at a dose of 64 mg/kg; 0.140/0.355; assay type: functional, Urine
Rattus norvegicus [30] = test: Compound was tested for oral salidiuretic activity (control/drug treatment value) in rats expressed as urinary output. at a dose of 128 mg/kg; 8.42/6.75; assay type: functional, Urine
Rattus norvegicus [31] = test: Compound was tested for oral salidiuretic activity (control/drug treatment value) in rats expressed in Na+, mequiv/6 hr at a dose of 128 mg/kg; 0.186/0.243; assay type: functional, Urine
Rattus norvegicus [32] = test: Compound was tested for oral salidiuretic activity (control/drug treatment value) in rats expressed as urinary output. at a dose of 32 mg/kg; 10.33/10.08; assay type: functional, Urine
Rattus norvegicus [33] = test: Compound was tested for oral salidiuretic activity (control/drug treatment value) in rats expressed in Na+, mequiv/6 hr at a dose of 32 mg/kg; 0.140/0.417; assay type: functional, Urine
Rattus norvegicus [34] = test: Compound was tested for oral salidiuretic activity (control/drug treatment value) in rats expressed in Na+, mequiv/6 h at a dose of 128 mg/kg; 0.177/0.304; assay type: functional, Urine
Rattus norvegicus [35] = test: Compound was tested for oral salidiuretic activity (control/drug treatment value) in rats expressed as urinary output. at a dose of 128 mg/kg; 7.87/8.70; assay type: functional, Urine

Sequence of Beta-1 adrenergic receptor (Homo sapiens) (P08588 whole entry, looked up): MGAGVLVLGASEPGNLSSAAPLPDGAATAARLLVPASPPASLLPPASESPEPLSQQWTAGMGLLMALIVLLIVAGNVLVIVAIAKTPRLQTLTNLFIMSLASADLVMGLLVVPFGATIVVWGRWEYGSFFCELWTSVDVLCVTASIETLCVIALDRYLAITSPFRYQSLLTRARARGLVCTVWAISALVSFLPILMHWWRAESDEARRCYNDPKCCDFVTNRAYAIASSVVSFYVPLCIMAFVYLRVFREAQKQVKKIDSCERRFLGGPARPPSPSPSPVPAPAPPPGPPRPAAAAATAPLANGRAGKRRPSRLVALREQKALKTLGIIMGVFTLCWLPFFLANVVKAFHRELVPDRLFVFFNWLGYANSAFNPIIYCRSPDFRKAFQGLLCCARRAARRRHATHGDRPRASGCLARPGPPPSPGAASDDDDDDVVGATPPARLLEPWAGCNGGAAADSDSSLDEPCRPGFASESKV
Sequence of Beta-2 adrenergic receptor (Canis lupus familiaris) (P54833 whole entry, looked up): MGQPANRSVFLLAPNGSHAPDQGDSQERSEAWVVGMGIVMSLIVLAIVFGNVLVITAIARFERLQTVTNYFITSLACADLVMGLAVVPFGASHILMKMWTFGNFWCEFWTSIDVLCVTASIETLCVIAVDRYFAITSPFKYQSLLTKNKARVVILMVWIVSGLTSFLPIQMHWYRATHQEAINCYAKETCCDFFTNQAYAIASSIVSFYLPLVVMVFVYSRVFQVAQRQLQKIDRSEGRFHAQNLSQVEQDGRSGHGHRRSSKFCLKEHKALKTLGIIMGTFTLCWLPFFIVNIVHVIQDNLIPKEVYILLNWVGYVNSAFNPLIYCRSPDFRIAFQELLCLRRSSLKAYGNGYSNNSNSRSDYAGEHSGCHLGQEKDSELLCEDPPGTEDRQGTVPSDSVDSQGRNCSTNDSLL
Sequence of Beta-2 adrenergic receptor (Rattus norvegicus) (P10608 whole entry, looked up): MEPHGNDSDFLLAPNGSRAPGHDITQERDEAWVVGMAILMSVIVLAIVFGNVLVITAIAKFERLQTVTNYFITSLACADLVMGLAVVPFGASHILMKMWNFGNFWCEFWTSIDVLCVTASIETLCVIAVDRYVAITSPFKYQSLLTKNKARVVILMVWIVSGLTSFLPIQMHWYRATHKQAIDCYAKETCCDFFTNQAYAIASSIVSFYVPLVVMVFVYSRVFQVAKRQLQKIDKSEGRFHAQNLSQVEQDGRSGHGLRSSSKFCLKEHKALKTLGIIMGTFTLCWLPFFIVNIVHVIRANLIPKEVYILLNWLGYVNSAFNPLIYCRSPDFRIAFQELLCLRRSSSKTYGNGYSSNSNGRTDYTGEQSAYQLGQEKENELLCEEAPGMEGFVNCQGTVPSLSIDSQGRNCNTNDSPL

CC(C)(C)NCC(O)COc1ccc(NC(=O)c2cccs2)cc1C(N)=O (centres undefined)
Activity (Rattus norvegicus [1]): 7.67 mL
ID50 [2]: > 1 mg/kg
ID50 [3]: 0.12 mg/kg
Activity (Rattus norvegicus [4]): 0.301

CCCOC(=O)c1cc(NC(=O)c2cccs2)ccc1OCC(O)CNC(C)(C)C (centres undefined)
Activity (Rattus norvegicus [5]): 0.202
ID50 [2]: > 1 mg/kg
ID50 [3]: 0.27 mg/kg
Activity (Rattus norvegicus [6]): 7.17 mL

CCOC(=O)c1cc(NC(=O)c2ccsc2)ccc1OCC(O)CNC(C)C (centres undefined)
Activity (Rattus norvegicus [7]): 0.144
ID50 [2]: > 1 mg/kg
ID50 [3]: 0.19 mg/kg
treated urinary output (Rattus norvegicus [8]): 8.47 mL

CCOC(=O)c1cc(NC(=O)c2cccs2)ccc1OCC(O)CNC(C)(C)C (centres undefined) [TIENOXOLOL]
ID50 [9]: 0.065 mg/kg
Activity (Rattus norvegicus [10]): 7.42 mL
treated urinary output (Rattus norvegicus [11]): 11.2 mL
Activity (Rattus norvegicus [12]): 6.42 mL
treated urinary output (Rattus norvegicus [13]): 9 mL
Activity (Rattus norvegicus [14]): 0.207
Activity (Rattus norvegicus [15]): 9.02 mL
ED50 [16]: 0.00176 mg/kg
treated urinary output (Rattus norvegicus [17]): 9.83 mL
Activity (Rattus norvegicus [18]): 9.99 mL
Activity (Rattus norvegicus [19]): 0.207
Activity (Rattus norvegicus [20]): 0.259
Activity (Rattus norvegicus [21]): 0.207
ID50 [22]: > 1 mg/kg
ED50 [23]: 0.00133 mg/kg
ED50 [24]: 0.00179 mg/kg
Activity (Rattus norvegicus [25]): 0.207

COC(=O)c1cc(NC(=O)c2cccs2)ccc1OCC(O)CNC(C)C (centres undefined)
Activity (Rattus norvegicus [26]): 0.198
ID50 [2]: > 1 mg/kg
ID50 [3]: 0.25 mg/kg
Activity (Rattus norvegicus [27]): 8.17 mL

CC(C)(C)NCC(O)COc1ccc(NC(=O)c2cccs2)cc1Cl (centres undefined)
Activity (Rattus norvegicus [28]): 10.33 mL
ID50 [2]: 0.4 mg/kg
ID50 [3]: 0.014 mg/kg
Activity (Rattus norvegicus [29]): 0.14

CCOC(=O)c1cc(NC(=O)Cc2ccsc2)ccc1OCC(O)CNC(C)(C)C (centres undefined)
Activity (Rattus norvegicus [30]): 8.42 mL
ID50 [2]: 0.38 mg/kg
ID50 [3]: 0.015 mg/kg
Activity (Rattus norvegicus [31]): 0.186

CC(C)NCC(O)COc1ccc(NC(=O)c2cccs2)cc1Cl (centres undefined)
ID50 [2]: > 1 mg/kg
ID50 [3]: 0.17 mg/kg
Activity (Rattus norvegicus [32]): 10.33 mL
Activity (Rattus norvegicus [33]): 0.14

CC(=O)c1cc(NC(=O)c2cccs2)ccc1OCC(O)CNC(C)C (centres undefined)
ID50 [2]: > 1 mg/kg
ID50 [3]: 0.45 mg/kg
Activity (Rattus norvegicus [34]): 0.177
Activity (Rattus norvegicus [35]): 7.87 mL
